S1P2 agonist = S1P2 receptor agonists, primary screen, cell-based; actives 0.46% (n = 97,000); S1P2-expressing cell line, agonist reporter read-out; activation, % at 4.5 µM; in the data active = activation above about 16%
EphB4 ephrin blk = EphB4-ephrin-B2 interaction antagonists, primary screen, biochemical, TNYL-RAW peptide probe, fluorescence polarization | inhibition, % at 7 µM | Ephrin type-B receptor 4 (Homo sapiens), P54760 | actives 0.15% (n = 97,000) | EphB4 LBD / TNYL-RAW-Alexa532 peptide;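 active = inhibition above the screen-wide mean inhibition plus 3 SD, cut at about 15% in these data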
GALR2 blocker = GALR2 antagonists in receptor-expressing cells, primary screen; antagonist mode; inhibition, % at 4 µM; actives 0.39% (n = 140,000); AID 828, 2007; in the data active = inhibition above about 27%;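 note: cells stimulated with galanin 1-16 at roughly its EC80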
Target sequence (O43603 whole entry, looked up): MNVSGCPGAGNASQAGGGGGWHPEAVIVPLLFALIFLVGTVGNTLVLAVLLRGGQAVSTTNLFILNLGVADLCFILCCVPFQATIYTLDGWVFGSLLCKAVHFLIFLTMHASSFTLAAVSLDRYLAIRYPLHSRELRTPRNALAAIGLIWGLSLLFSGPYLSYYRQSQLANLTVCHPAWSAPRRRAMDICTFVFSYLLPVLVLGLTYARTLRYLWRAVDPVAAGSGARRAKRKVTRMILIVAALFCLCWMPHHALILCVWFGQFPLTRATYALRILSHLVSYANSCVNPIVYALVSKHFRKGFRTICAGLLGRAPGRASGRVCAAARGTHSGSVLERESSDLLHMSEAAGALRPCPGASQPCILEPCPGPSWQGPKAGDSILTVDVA
HIV Rev-RRE inh = HIV-1 Rev-RRE binding inhibitors, primary screen, biochemical, FRET, protein-RNA interaction; AID 704, 2007; Rev peptide-RRE RNA binding; P05866; inhibition, % at 8 µM; actives 0.79% (n = 97,000);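 active = inhibition above the screen-wide mean plus 3 SD, cut at about 35% in these data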
Target sequence (P05866 whole entry, looked up): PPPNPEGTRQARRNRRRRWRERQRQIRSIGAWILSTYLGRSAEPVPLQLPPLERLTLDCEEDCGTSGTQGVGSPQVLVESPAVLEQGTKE
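Test system – labelled RRE RNA duplex and labelled Rev peptide · Signal – fluorescein-to-Cy5 FRET, 480 nm excitation · Evaluation – % inhibition of FRET ratio versus controls · Benchmarks – DMSO low control, neomycin B high control · Incubation – 5 min RNA-compound premix plus 15 min binding step, 25 °C · Medium – HEPES pH 7.5 salt buffer with EDTA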
S1P2 blocker = human S1P2 receptor antagonists, primary screen, cell-based | Sphingosine 1-phosphate receptor 2 (Homo sapiens), O95136 | cell-based S1P2 antagonist assay, inhibition at 5 uM | inhibition, % at 5 µM | actives 0.21% (n = 97,000); in the data active = inhibition above about 45%;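 note: CRE beta-lactamase reporter cells expressing human S1P2 stimulated with S1P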
GALR2 ag = GALR2 receptor agonists, primary screen, cell-based | Galanin receptor type 2 (Homo sapiens), O43603 | GALR2-expressing cells, agonist activation read-out | AID 803, 2007 | actives 0.48% (n = 140,000) | activation, % (test concentration not listed); in the data active = activation above about 5%, passing the limit was not always enough
Large screens that a line does not name were inactive; [ ] = dose if it differs, or a comment. Most compounds without a hit are left out; they make up all but 1.7% or so of the library.

CCCCCCc1cc2cc(C(=O)Nc3cccc(OC)c3)c(=O)oc2cc1O	none (no result: S1P2 agonist, EphB4 ephrin blk, HIV Rev-RRE inh, S1P2 blocker)
COc1ccc(NC(=O)c2c(Nc3ccccc3)sc(C(=O)c3ccc(F)cc3)c2N)cc1	none
Nc1nc(Cl)cc(N2CCC(c3cc(-c4ccc(Cl)cc4)n[nH]3)CC2)n1	S1P2 blocker 82
CN1CC=C2C(C#N)=C(N)C(C#N)(C#N)[C@H](c3ccoc3)[C@H]2C1	HIV Rev-RRE inh 42
CC(C)n1nc(C(=O)Nc2nnc(SCc3c(Cl)cccc3Cl)s2)c2ccccc2c1=O	none
C=CCN1C(=O)/C(=C/c2ccc(N(C)C)cc2)S/C1=N\c1nnc(CC)s1	HIV Rev-RRE inh 131[fluorescence artefact?]
COc1ccc(NC(=O)c2cccc(NC(=O)C3C4CC5OC(=O)C3C5C4)c2)c(OC)c1 (stereo not drawn)	none
COc1ccc(Br)cc1/C(C)=N/NC1=NCCN1	none
COc1ccccc1NC(=O)c1sc2nc(Cc3ccccc3)cc(C(F)(F)F)c2c1N	HIV Rev-RRE inh 44
CCOC(=O)C1C(=O)CC(C)(O)C(C(=O)OCC)C1c1ccccc1 (stereo not drawn)	S1P2 blocker 108
Cc1cc(SCC(=O)c2cccs2)n2nc(C)c(-c3ccc(Cl)cc3)c2n1	none (no result: S1P2 agonist, EphB4 ephrin blk, HIV Rev-RRE inh, S1P2 blocker)
CC1CCCCN1C(=S)NCCc1ccccc1 (stereo not drawn)	none
COc1ccc(NC(=O)c2sc3cc(C(F)(F)F)cnc3c2-c2cccs2)cc1	none
CN(C)S(=O)(=O)c1ccc(Cl)c(C(=O)OCC(=O)NC(=O)c2cccn2C)c1	none (no result: S1P2 agonist, EphB4 ephrin blk, HIV Rev-RRE inh, S1P2 blocker)
COc1ccc(CCn2c(N)c(C(=O)NCc3ccco3)c3nc4ccccc4nc32)cc1	none (no result: S1P2 agonist, EphB4 ephrin blk, HIV Rev-RRE inh, S1P2 blocker)
Cc1ccc(-n2c(=O)c(C#N)cc3c(=O)n4ccccc4nc32)cc1	GALR2 ag 8.7 (no result: S1P2 agonist, EphB4 ephrin blk, HIV Rev-RRE inh, S1P2 blocker)
COc1cc2c(cc1OC)-c1cc(OCc3ccccc3Cl)nc(=O)n1CC2	S1P2 agonist 29
COc1ccc(-c2cc(C(=O)Nc3c(Cl)cc(Cl)cc3Cl)c3ccccc3n2)cc1OC	GALR2 ag 4.9 (no result: S1P2 agonist, EphB4 ephrin blk, HIV Rev-RRE inh, S1P2 blocker)
COc1cccc(C2C(C(=O)Nc3nc4ccccc4s3)=C(C)NC3=C2C(=O)CC(C)(C)C3)c1OC (stereo not drawn)	none
O=c1c(/C=C(\O)c2ccc(F)cc2)nc2ccccc2n1-c1ccccc1	HIV Rev-RRE inh 127[fluorescence artefact?]
C=CCSc1cc(C)nc2c(-c3ccc(Cl)cc3)c(C)nn12	S1P2 agonist 23
COc1cc(C(=O)ON=C2C=C(C)C(=O)C(C)=C2)cc(OC)c1OC	none (no result: S1P2 agonist, EphB4 ephrin blk, HIV Rev-RRE inh, S1P2 blocker)
Cc1nnc(NC(=O)c2sc3nc(-c4cccs4)cc(C(F)(F)F)c3c2N)s1	HIV Rev-RRE inh 99[fluorescence artefact?]
CC(=O)c1c(C)[nH]c(C(=O)OCc2ccccc2)c1C	none (no result: S1P2 agonist, EphB4 ephrin blk, HIV Rev-RRE inh, S1P2 blocker)
N=c1c(-c2nc3ccccc3[nH]2)cc(C(=O)c2cccs2)nn1-c1ccc(Cl)cc1	S1P2 agonist 30
Cc1ccccc1OCC1Cc2c(nc(N)c(C#N)c2N)O1 (stereo not drawn)	none
CCCN(CCC)C(=O)c1cc(-c2ccc3c(c2)OCO3)nc2ccccc12	none
COc1cccc(-n2nc3c(=O)n(Cc4ccccc4Cl)nc(C)c3c2C)c1	none (no result: S1P2 agonist, EphB4 ephrin blk, HIV Rev-RRE inh, S1P2 blocker)
Cc1cc(C)n2ncc(C(=O)NCc3cccnc3)c2n1	none
O=C(/C(=C/c1ccc(Cl)cc1)c1nc2ccccc2[nH]1)c1cccs1	none
C=CCN(CC=C)C(=O)c1ccccc1NC(=O)c1ccccc1C	none
CCn1c(=O)cc(OCC(=O)Nc2cccnc2)c2ccccc21	none
COc1ccc(OC)c(N=c2oc3cc(O)ccc3cc2C(N)=O)c1	GALR2 ag 5.3
COc1cccc(C2=CC(c3ccc(N(C)C)cc3)n3nnnc3N2)c1 (stereo not drawn)	none
Cc1cc2c(=O)n(CC(=O)N3CCN(c4ccc(F)cc4)CC3)cnc2s1	S1P2 agonist 31
Oc1ccccc1/C=N/Nc1ncc(Br)cn1	none (no result: S1P2 agonist, EphB4 ephrin blk, HIV Rev-RRE inh, S1P2 blocker)
O=C(Oc1ccccc1)N1CCN(c2ccc(F)cc2)CC1	none
CCCc1nnc(NC(=O)CNc2ccc(F)cc2)s1	EphB4 ephrin blk 16
Cc1ccc2nc(N/N=C\c3ccc([N+](=O)[O-])o3)nc(-c3ccccc3)c2c1	HIV Rev-RRE inh 58
CCOC(=O)c1c(NC(=O)C(F)(OC)C(F)(F)F)sc2c1CCN(C)C2 (stereo not drawn)	HIV Rev-RRE inh 56
COc1ccc(C2C(C(=O)c3cccs3)=C(O)C(=O)N2c2nncs2)cc1 (stereo not drawn)	HIV Rev-RRE inh 102[fluorescence artefact?]
O=c1c2ccccc2nc2n1C(CSCc1ccc(Cl)cc1Cl)CS2 (stereo not drawn)	none
Cc1cccc(-n2c(=O)c(C#N)cc3c(=O)n4ccccc4nc32)c1	S1P2 agonist 39, GALR2 ag 24
CC(C)CC(COCc1ccc(F)cc1)N1CCN(C(=O)c2cccc(C(F)(F)F)c2)CCC1=O (stereo not drawn)	none (no result: S1P2 agonist, EphB4 ephrin blk, HIV Rev-RRE inh, S1P2 blocker)
COc1ccc(OC)c(C2C(C(=O)Nc3nc4ccccc4s3)=C(C)NC3=C2C(=O)CCC3)c1 (stereo not drawn)	S1P2 agonist 24, GALR2 ag 14
CCN(CC)CCn1c2ccccc2c2cnc(N)c(C#N)c21	none
Cc1ccc(C2C(C(=O)c3ccco3)=C(O)C(=O)N2c2nnc(C)s2)cc1 (stereo not drawn)	HIV Rev-RRE inh 48
Cc1ccc2nc(-c3sc4nc(C)ccc4c3N)[nH]c2c1	none
Cc1ccc(C2C(C#N)=C(N)SC(N)=C2C#N)cc1	HIV Rev-RRE inh 59
CCOC(=O)CSc1nc2ccccc2n1CC(=O)N(C(C)C)C(C)C	none
Cc1cc(-n2c(=O)c(C#N)cc3c(=O)n4cccc(C)c4nc32)no1	GALR2 ag 19 (no result: S1P2 agonist, EphB4 ephrin blk, HIV Rev-RRE inh, S1P2 blocker)
COc1ccc(C2(C)NC(=O)N(Cc3cc(Cl)cc4c3OCOC4)C2=O)cc1OC (stereo not drawn)	none
CCN1C(=O)C2(C(C#N)=C(N)Oc3n[nH]c(-c4ccc(Cl)cc4)c32)c2ccccc21 (stereo not drawn)	none
CCOc1cccc(C2C(C(=O)c3ccc(C)o3)=C(O)C(=O)N2c2nccs2)c1 (stereo not drawn)	HIV Rev-RRE inh 74
Cc1cccc(CSc2nc(N)c(C#N)c(-c3cccs3)c2C#N)c1	EphB4 ephrin blk 17
Cc1n[nH]c(C)c1N1C(=O)c2cccc3cc(Br)cc(c23)C1=O	none
CC1=Nc2ccccc2/C1=C\c1nc(-c2ccc(F)cc2)oc1O	EphB4 ephrin blk 15, HIV Rev-RRE inh 52
CNc1nc(Nc2ccc(Br)cc2)nc(N)c1[N+](=O)[O-]	GALR2 ag 5.3 (no result: S1P2 agonist, EphB4 ephrin blk, HIV Rev-RRE inh, S1P2 blocker)
